NPY-Y2 antag – NPY-Y2 receptor antagonists, primary screen, cell-based | NPY-Y2 expressing cells, antagonist mode | inhibition, % at 2.7 µM | 140,000 tested, 0.99% active; in the data active means inhibition above about 17%;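 further: 0% = vehicle with agonist challenge and 100% = reference antagonist with challenge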
NPY-Y1 antag – NPY-Y1 receptor antagonists, primary screen, cell-based | inhibition, % at 3.6 µM | HEK293-CNG Y1 cells, membrane potential fluorescence; NPY at EC95, then isoproterenol | AID 1040, 2008 | 200,000 tested, 1% active | Neuropeptide Y receptor type 1 (Homo sapiens), P25929;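 active means inhibition above the campaign mean inhibition of all tested compounds plus 3 SD, cut at about 20% in these data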;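 further: 0% = DMSO wells given NPY plus isoproterenol and 100% = isoproterenol alone without NPY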
Target sequence (P25929 whole entry, looked up): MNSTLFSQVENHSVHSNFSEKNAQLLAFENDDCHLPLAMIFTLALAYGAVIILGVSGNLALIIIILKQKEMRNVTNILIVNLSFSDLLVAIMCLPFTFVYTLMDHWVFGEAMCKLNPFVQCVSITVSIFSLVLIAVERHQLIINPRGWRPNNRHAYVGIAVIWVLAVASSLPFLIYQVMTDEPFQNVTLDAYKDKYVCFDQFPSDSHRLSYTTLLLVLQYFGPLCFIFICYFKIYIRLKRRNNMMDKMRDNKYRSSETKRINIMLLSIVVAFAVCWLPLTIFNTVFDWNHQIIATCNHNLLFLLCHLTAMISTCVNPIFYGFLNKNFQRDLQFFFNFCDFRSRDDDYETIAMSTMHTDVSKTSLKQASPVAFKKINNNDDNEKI
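Assay system: HEK293 Y1/CNG channel cell line; Doses: single compound dose of 3.6 µM, 0.4% DMSO; Timing: dye 3 h, compound 60 min room temperature, stimulation 45 min; Technique: Membrane-potential fluorescent dye readout; Measure: % inhibition of NPY effect.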
NPY2 pot ag – NPY-Y2 potentiators or agonists, primary screen, cell-based; Neuropeptide Y receptor type 2 (Homo sapiens), P49146; cells expressing NPY-Y2, potentiator/agonist read-out; activation, % at 3.6 µM; 220,000 tested, 0.45% active; AID 1359, 2008; in the data active means activation above about 27%;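 further: cells stimulated with NPY near EC25 plus isoproterenol at EC100; 0% = vehicle plus submaximal agonist and 100% = vehicle plus saturating agonist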
NPY-Y1 PAM-ag – NPY-Y1 receptor potentiators or agonists, primary screen, cell-based; activation, % at 3.6 µM; Neuropeptide Y receptor type 1 (Homo sapiens), P25929; 220,000 tested, 0.37% active; NPY-Y1 expressing cells, potentiator/agonist activation; in the data active means activation above about 33%, passing the limit was not always enough;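 further: cells stimulated with NPY at EC10 then isoproterenol at EC100; 0% = low agonist plus stimulus and 100% = saturating agonist plus stimulus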
NPY-Y1 antag ct – NPY-Y1 receptor antagonists, selectivity check, counter-screen for NPY-Y2 antagonist project, cell-based. AID 1256, 2008. 710 tested, 19% active. inhibition, % at 3.6 µM. cell-based NPY-Y1 antagonism counterscreen. shares compounds with NPY-Y2 antag; in the data active means inhibition above about 20%;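 further: cells challenged with NPY then isoproterenol with cAMP sensed through a CNG channel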
NPY-Y2 ant conf – NPY-Y2 receptor antagonists, retest of hits, confirmation, HEK293-CNG cells, membrane potential fluorescence, triplicate; shares compounds with NPY-Y2 antag; HEK293 NPY-Y2 CNG channel; inhibition, % at 2.8 µM; 710 tested, 32% active;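 active means mean inhibition of triplicate wells above the hit cutoff set in the primary screen, cut at about 17% in these data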;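 further: 0% = DMSO with NPY challenge and 100% = BIIE0246 high control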
An asterisk follows results filed as active; · = not tested or not shown. A selection: hits, their analogues and other compounds. The true share with any hit is near 1.9%.

SMILES	NPY-Y2 antag	NPY-Y1 antag	NPY2 pot ag	NPY-Y1 PAM-ag	NPY-Y1 antag ct	NPY-Y2 ant conf
COc1ccc(Cc2nnc(SCC(=O)N3CCCCC3)o2)cc1	·	3.5	-12.4	4.7	·	·
CC(C)Cc1ccc(C(C)NC(=O)c2ccc(=O)[nH]c2)cc1 (stereo not given)	·	-1.3	-5.5	10.2	·	·
CCOC(=O)C1CCCN(Cc2ccccc2C)C1 (stereo not given)	17.4*	1.2	1.0	8.9	0.2	-0.3
CCOC(=O)c1c(NC(=O)C2C3C=CC(C3)C2C(=O)O)sc2c1CCC(CC)C2 (stereo not given)	3.5	-0.1	2.2	18.1	·	·
C=CCNCc1cccn1-c1sc2c(c1C#N)CCCC2	18.0*	9.3	3.6	8.0	7.9	10.8
CC(C)Cn1c(N)c(C(=O)NCC2CCCO2)c2nc3ccccc3nc21 (stereo not given)	19.6*	12.7	4.5	-16.2	15.8	7.5
Clc1ccc(OCCSc2nnnn2C2CCCCC2)cc1	22.1*	15.5	0.6	-11.2	16.9	21.4*
FC(F)(F)c1ccc(Oc2ccc3cc(Br)ccc3c2)nc1	0.9	3.2	14.4	-4.2	·	·
O=C(Cn1cnc2ccccc2c1=O)Nc1ccc(N2CCOCC2)cc1	·	2.4	6.5	7.6	·	·
C/C(=N\OC(=O)c1ccc(OC(C)C)cc1)c1ccc(C)c(C)c1	21.8*	13.0	0.7	-42.1	14.6	30.2*
CN(CC(=O)Nc1ccccc1-c1ccccc1)Cc1ccccc1Cl	·	3.3	-4.2	23.2	·	·
O=C(O)CSc1c[nH]c2ccccc12	10.2	12.6	-14.1	-7.5	·	·
O=C1N=C(N2CCCC2)CN1c1ccccc1	1.1	-1.8	-0.8	-7.5	·	·
O=C(C1CCC1)N1CCc2cc(S(=O)(=O)Nc3ccc4c(c3)OCO4)ccc21	19.4*	6.1	5.0	-36.5	4.6	7.0
CCOC(=O)c1sc(N(Cc2ccccc2)C(=O)CSc2ncn[nH]2)nc1C	4.1	2.5	-16.3	-11.0	·	·
O=C(Nc1ccc(F)cc1F)c1ccc(COc2c(F)c(F)cc(F)c2F)o1	17.6*	10.5	-27.3	-39.9	9.6	8.8
CS(=O)(=O)N1CCN(c2ccccc2NC(=O)Cc2ccccc2)CC1	8.5	6.9	-3.1	-21.8	·	·
CCCc1cc(=O)[nH]c(SCC(=O)c2cc(C)n(C)c2C)n1	18.8*	2.6	-9.4	-39.5	4.0	10.8
COc1ccc(CN2C(=O)c3ccccc3C2C(=O)NCCc2ccccc2)c(OC)c1 (stereo not given)	·	1.3	-14.3	-15.6	·	·
COc1cc(C(=O)NC(=S)Nc2ccc(N3CCCC3)cc2)cc(OC)c1OC	4.7	1.8	-4.5	-1.4	·	·
COc1ccc(Cl)cc1NC(=O)c1c(-c2ccccc2)noc1C	24.8*	17.9	-3.1	-16.9	18.6	9.8
COc1ccc(CN2CCN(c3ncccn3)CC2)c(OC)c1	18.3*	15.0	1.0	17.6	1.3	-0.5
Cc1nn(Cc2ccccc2)c(Cl)c1C(=O)OCc1nnc(-c2ccc(Cl)cc2)o1	18.8*	7.5	-4.0	-53.0	10.8	6.9
COc1ccc(Cc2nnc3n2N=C(c2cc4ccccc4o2)CS3)cc1OC	5.6	10.2	-6.8	-33.1	·	·
COCCCNC(=O)c1ccc(N2CCCC2)c(NS(=O)(=O)c2ccc(C)cc2)c1	4.4	-4.2	4.7	0.7	·	·
SMILES	NPY-Y2 antag	NPY-Y1 antag	NPY2 pot ag	NPY-Y1 PAM-ag	NPY-Y1 antag ct	NPY-Y2 ant conf
COc1ccc2nc3ccccc3nc2c1NC(=O)c1ccc(Cl)cc1Cl	1.3	2.4	-6.9	12.9	·	·
COc1ccc(/C=N/NC(=O)CCOc2ccccc2C)cc1OC	35.0*	7.6	13.4	-17.6	11.9	15.8
Cc1nc2ccccc2cc1OCc1ccc(Cl)cc1	19.2*	9.5	-3.9	-70.3	21.5*	17.2*
Cc1cc(C(F)F)nn1CC(=O)NCc1ccc(Cl)cc1Cl	17.1*	8.6	14.7	5.5	-0.8	1.3
O=C(NC(c1ccccc1)c1ccccc1)C1(c2cccs2)CCOCC1	17.6*	15.5	-3.4	4.6	6.1	4.9
COc1ccc2c(CC(=O)OCC(=O)Nc3sc4c(c3C#N)CCC(C)C4)coc2c1 (stereo not given)	8.5	11.4	0.6	-10.2	·	·
COc1ccccc1OCc1nc(C#N)c(N2CC(C)CC(C)C2)o1 (stereo not given)	17.9*	15.4	-3.2	-36.6	9.5	6.2
O=C(NCc1cccnc1)NC1CC(=O)N(c2ccc3c(c2)OCCO3)C1 (stereo not given)	·	-4.8	7.8	14.9	·	·
CCOC(=O)Cc1cc(-c2ccc(F)cc2)nc2ccc3ccccc3c12	2.4	0.7	1.7	-9.7	·	·
O=C1CSC(c2nn(-c3ccccc3)cc2-c2cc3ccccc3oc2=O)N1Cc1ccco1 (stereo not given)	18.1*	7.4	-19.7	-39.0	2.0	6.5
O=C1C2CCCN2C(=O)N1CCCCN1CCN(CCO)CC1 (stereo not given)	0.8	4.4	5.3	-7.2	·	·
Cc1nc(-n2nnc3ccccc32)c2c3c(sc2n1)CCCC3	21.9*	15.2	-36.4	-22.7	10.7	9.6
O=C(OCCN1C(=O)c2cccc3c(N4CCOCC4)ccc(c23)C1=O)c1ccc(Cl)cc1Cl	9.9	-0.2	6.5	-6.3	·	·
COc1ccc(Cn2c(/C=C/c3ccccc3)nc3ccccc32)cc1	36.2*	15.9	-45.3	-58.7	14.4	23.8*
Cc1ccc(F)cc1NC(=O)C1CC(=O)N(CCc2ccccc2)C1 (stereo not given)	·	5.3	-0.2	16.0	·	·
CCCCNC(=O)c1onc(CSc2cc(C)ccc2C)c1C(=O)O	20.6*	17.6	-19.5	-23.8	30.9*	24.6*
COc1ccc(CNC(=O)C(NC(C)=O)C(=O)Nc2ccc(OC)cc2)cc1 (stereo not given)	21.2*	5.1	2.4	16.3	-0.3	-1.3
Cc1ccc(-c2nnc(SCC(=O)Nc3cccc(C(=O)N4CCOCC4)c3)n2C)cc1	-1.1	1.4	-5.2	8.6	·	·
COc1ccc(CNC(=O)C2=C(C)C(=O)OC23CCC(C)CC3)cc1 (stereo not given)	-3.0	0.3	-12.1	-3.3	·	·
COC(=O)c1ccc(OCC(=O)c2ccc(C)c(C)c2)cc1	25.9*	11.9	-0.6	-14.5	16.6	6.2
CN(C)CCCSc1nc(-c2ccccc2)nc2c1CCC2	21.2*	20.1	-13.4	-64.8	16.1	22.9*
Cc1cccc(NC(=O)CSc2nc3ccccc3c3nc(CCc4c(C)n[nH]c4C)nn23)c1	1.1	-1.6	4.4	-13.8	·	·
Cc1ccc(NC(=S)/N=C(\N)Nc2nc(C)c3cc(C)ccc3n2)c(C)c1	18.2*	14.7	2.9	-7.1	16.1	19.9*
CCCn1nnnc1NC(=O)COc1ccc(CC)cc1	17.6*	6.0	-6.7	-10.2	6.2	4.2
